These results are taken from ChEMBL document CHEMBL4376852, “Ligand-Based Design of Allosteric Retinoic Acid Receptor-Related Orphan Receptor γt (RORγt) Inverse Agonists” (J Med Chem, 2020).

≈ marks a conversion by molar mass, not a printed value.

In general, IC50 refers to the concentration that inhibits the measured activity by half.

Data set [1] addresses T1, Nuclear receptor ROR-gamma (Homo sapiens, UniProt P51449).
T1 sequence (P51449 whole entry): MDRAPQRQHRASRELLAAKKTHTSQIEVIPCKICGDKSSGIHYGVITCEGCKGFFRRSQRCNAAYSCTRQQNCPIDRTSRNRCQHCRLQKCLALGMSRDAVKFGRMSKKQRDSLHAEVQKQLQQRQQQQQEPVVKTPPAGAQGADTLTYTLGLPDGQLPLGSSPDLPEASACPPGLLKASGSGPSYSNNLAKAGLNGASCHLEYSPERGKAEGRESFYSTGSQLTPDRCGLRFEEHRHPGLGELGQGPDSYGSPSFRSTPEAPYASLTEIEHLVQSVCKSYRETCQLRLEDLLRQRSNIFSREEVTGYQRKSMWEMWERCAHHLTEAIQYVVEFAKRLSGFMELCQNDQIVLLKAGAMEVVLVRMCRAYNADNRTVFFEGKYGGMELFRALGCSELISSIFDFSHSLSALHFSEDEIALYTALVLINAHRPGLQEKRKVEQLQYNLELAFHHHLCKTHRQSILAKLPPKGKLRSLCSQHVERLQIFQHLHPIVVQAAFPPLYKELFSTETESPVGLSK
As to the kind of experiment: Competitive inverse agonist activity at human N-terminal His6-tagged RORgammat LBD (265 to 518 residues) expressed in Escherichia coli BL21 (DE3) assessed as inhibition of N-terminal biotinylated co-activator SRC1 box2 peptide recruitment measured after 30 mins in absence of RORgamma agonist cholesterol by TR-FRET assay. (In general: TR-FRET usually uses a lanthanide donor and a delayed reading to cut background.)

In data set [2] the target is T1, Nuclear receptor ROR-gamma. The data set is described as follows: Competitive inverse agonist activity at human N-terminal His6-tagged RORgammat LBD (265 to 518 residues) expressed in Escherichia coli BL21 (DE3) assessed as inhibition of N-terminal biotinylated co-activator SRC1 box2 peptide recruitment measured after 30 mins in presence of 1 uM RORgamma agonist cholesterol by TR-FRET assay.

Data set [3] concerns the target T1, Nuclear receptor ROR-gamma. The data set is described as follows: Competitive inverse agonist activity at human N-terminal His6-tagged RORgammat LBD (265 to 518 residues) expressed in Escherichia coli BL21 (DE3) assessed as inhibition of N-terminal biotinylated co-activator SRC1 box2 peptide recruitment measured after 30 mins in presence of 0.25 uM RORgamma agonist cholesterol by TR-FRET assay.

Data set [4] is described as follows: Chemical stability of the compound in pH 7.4 aqueous buffer assessed as parent compound remaining at 2 uM measured after 24 hrs by LC-MS analysis. The format is physicochemical. As to conditions: read-out: Stability. In short, it runs like this:
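Compound at 2 μM final in aqueous buffer pH 7.4, sampled at 1, 7 and 24 h; LC–MS quantitation of each aliquot, % remaining expressed relative to the zero time point.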

Data set [5] is described as follows: Stability of the compound in plasma (unknown origin) assessed as parent compound remaining at 5 uM measured after 1 hr by LC-MS analysis. The class given is ADME, cell-free. The settings on record: read-out: Stability. In short, it runs like this:
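5 μM compound incubated in 100% plasma for 1 h at 37 °C; % remaining by LC–MS.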

In data set [6] the target is T2, Nuclear receptor ROR-gamma (Homo sapiens) (UniProt P51449).
T2 sequence (whole entry): T1 sequence (P51449 whole entry)
The data set is described as follows: (§1) Inverse agonist activity at human N-terminal His6-tagged RORgammat LBD (265 to 518 residues) expressed in Escherichia coli BL21 (DE3) assessed as inhibition of N-terminal biotinylated co-activator SRC1 box2 peptide recruitment measured after 30 mins by TR-FRET assay.

Data set [7] can be described thus: Stability in human liver microsomes assessed as parent compound remaining at 5 uM measured after 1 hr in presence of metabolic phase 2 cofactors UDPGA by LC-MS analysis. The format is ADME, Microsome. As to conditions: read-out: Stability. In outline:
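Glucuronidation conditions: 5 μM compound with liver microsomes supplemented with UDPGA, 1 h at 37 °C; % remaining determined by LC–MS.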
(In general: Liver microsomes are a subcellular fraction often used to study metabolism.)

A short description of data set [8]: Kinetic solubility of the compound in pH 7.4 aqueous buffer at 500 uM measured after 90 mins by spectrophotometric method. The class given is physicochemical. The settings on record: read-out: Kinetic_solubility.
The nature of data set [9]: Protein binding in plasma (unknown origin) at 5 uM measured after 6 hrs by LC-MS based equilibrium dialysis analysis. As to conditions: read-out: PPB (converted). The format is ADME, cell-free. In short, it runs like this:
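Equilibrium dialysis: plasma incubated with 5 μM compound for 6 h at 37 °C, final compound concentrations determined by LC–MS.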
For orientation: Equilibrium dialysis compares concentrations on both sides of a semipermeable membrane.

Data set [10] can be described thus: Permeability of the compound at 500 uM after 20 hrs by PAMPA. The class given is ADME. In outline:
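Donor compartment starts at 500 μM compound; after 20 h incubation, receiver-well absorbance read by spectrophotometry; permeation normalized to flux across a blank filter.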

The target in data set [11] is T1, Nuclear receptor ROR-gamma. The description is as §1.
Data set [12] concerns the target T3, Peroxisome proliferator-activated receptor gamma (Homo sapiens, UniProt P37231).
T3 sequence (P37231 whole entry): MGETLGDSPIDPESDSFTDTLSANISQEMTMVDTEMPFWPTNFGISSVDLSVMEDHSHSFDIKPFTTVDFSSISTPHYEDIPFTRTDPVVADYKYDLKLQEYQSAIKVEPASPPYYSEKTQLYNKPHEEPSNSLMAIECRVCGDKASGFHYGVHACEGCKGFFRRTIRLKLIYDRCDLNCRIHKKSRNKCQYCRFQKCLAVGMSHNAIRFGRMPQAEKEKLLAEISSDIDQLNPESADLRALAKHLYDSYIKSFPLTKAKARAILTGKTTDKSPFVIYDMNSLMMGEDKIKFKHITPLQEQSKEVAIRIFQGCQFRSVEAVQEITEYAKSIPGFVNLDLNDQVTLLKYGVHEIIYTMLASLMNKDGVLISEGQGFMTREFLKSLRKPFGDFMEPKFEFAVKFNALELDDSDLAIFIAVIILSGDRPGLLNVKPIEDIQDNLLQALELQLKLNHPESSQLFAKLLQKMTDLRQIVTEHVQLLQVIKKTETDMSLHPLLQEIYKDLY
As to the kind of experiment: Inverse agonist activity at His6-tagged PPARgamma LBD (unknown origin) assessed as inhibition of rosiglitazone-induced N-terminal biotinylated co-activator SRC1 box2 peptide recruitment measured after 30 mins by TR-FRET assay. In outline: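 His6-PPARγ-LBD at 100 nM with 100 nM N-terminal biotinylated SRC-1 box2 peptide in 10 mM HEPES, 150 mM NaCl, 5 mM DTT, 0.1% BSA, 0.1 mM CHAPS, pH 7.5, with 1 μM rosiglitazone. Tb anti-His donor, D2-streptavidin acceptor. Compounds in DMSO, 2× dilution series, 2% DMSO final. 30 min at room temperature. IC50 from sigmoidal fit of FRET ratio. Triplicate.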

Data set [13] in a line: Intrinsic clearance in human liver microsomes at 3 uM measured up to 90 mins in presence of metabolic phase 1 cofactors by LC-MS analysis. The format is ADME, Microsome. As to conditions: 1.5 h.

Regarding `C[C@H]1O[C@@H](O[C@H]2[C@@H](O)C[C@H](O[C@H]3[C@@H](O)C[C@H](O[C@H]4CC[C@@]5(C)[C@H](CC[C@@H]6[C@@H]5C[C@@H](O)[C@]5(C)[C@@H](C7=CC(=O)OC7)CC[C@]65O)C4)O[C@@H]3C)O[C@@H]2C)C[C@H](O)[C@@H]1O` [DIGOXIN], the IC50 in data set [1] is 7.01 µM; in [2], 85.4 µM; in data set [3] it was 33.6 µM.
On to `O=C(O)c1ccc(NC(=O)c2c(-c3c(Cl)cccc3C(F)(F)F)noc2-c2ccccc2)cc1`, for which, in data set [4], the remaining at 24 h, 2 µM was determined as 95.4%. The values for the remaining at 1 h, 5 µM in data set [5] and in [7] were 99.9% and 100%, respectively. Also, the inhibition entry in [6] was “Dose-dependent effect”. Also, the solubility kinetic at 1.5 h, 500 µM in data set [8] was determined as 490 µM (≈ 239 µg/mL). Further, the fraction unbound at 6 h, 5 µM in data set [9] was 0.022. Besides, the permeability in data set [10] is reported as 60.1%.
In the case of `O=C(O)c1ccc(-c2nn(C(=O)c3c(Cl)cccc3C(F)(F)F)c3ccccc23)cc1`, the remaining at 24 h, 2 µM in data set [4] turned out to be 81%. Besides, the remaining at 1 h, 5 µM in data set [5] is 100%; in data set [7] it was 47.1%. Also, the solubility kinetic at 1.5 h, 500 µM in data set [8] is 390 µM (≈ 173 µg/mL). Further, the fraction unbound at 6 h, 5 µM in [9] was 0.001. The compound also displayed a permeability in [10] of 23.7%.
Take `Cc1onc(-c2c(Cl)cccc2C(F)(F)F)c1C(=O)Nc1ccc(C(=O)O)cc1`: the inhibition entry in data set [6] is “Dose-dependent effect”. Also, the concentration for half-maximal inhibition (IC50) in data set [11] is more than 100 µM.
For the compound `O=C(O)c1ccc(NCc2c(-c3c(Cl)cccc3C(F)(F)F)noc2-c2ccco2)cc1`, the remaining at 24 h, 2 µM in [4] was determined as 100%. For the same compound, the IC50 in data set [12] was more than 100 µM. Also, in data set [13], the CLH was 43.2 µL/min/mg. Further, the remaining at 1 h, 5 µM was found to be 86.5% in data set [5] and 92.8% in [7]. Moreover, in data set [8], the solubility kinetic at 1.5 h, 500 µM came to 392 µM (≈ 181 µg/mL). The permeability in [10] was found to be 50.4%.
As to `O=C(O)c1ccc(NCc2c(-c3c(Cl)cccc3C(F)(F)F)noc2-c2ccccc2)cc1`, the IC50 in data set [12] came out at 78.6 µM.
`O=C(O)Cc1ccc(NC(=O)c2c(-c3c(Cl)cccc3C(F)(F)F)noc2-c2ccccc2)cc1`: in data set [11], the IC50 is more than 100 µM.
The same measure, in the same setting: the result for `CC(C)(C)OC(=O)c1ccc(NC(=O)c2c(-c3c(Cl)cccc3C(F)(F)F)noc2-c2ccccc2)cc1` reads more than 100 µM.
Consider `O=C(O)c1ccc(NCc2c(-c3c(Cl)cccc3C(F)(F)F)noc2-c2cccs2)cc1`, for which the figures for the IC50 in data set [12] and in data set [11] were more than 100 µM and 1.75 µM, respectively.
Take `O=C(O)c1ccc(NCc2c(-c3c(Cl)cccc3C(F)(F)F)noc2-c2cc[nH]c2)cc1`: the remaining at 24 h, 2 µM in data set [4] came to 95.3%. In addition, the CLH in [13] came out at 20.7 µL/min/mg. Further, the remaining at 1 h, 5 µM in data set [5] is 85.9%; in data set [7], 69.8%. For the same compound, the solubility kinetic at 1.5 h, 500 µM in data set [8] was 411 µM (≈ 190 µg/mL). For the same compound, in data set [9], the fraction unbound at 6 h, 5 µM was 0.001. The compound also yielded a permeability in [10] of 33.6%.
As for `O=C(O)c1ccc(NCc2c(-c3c(Cl)cccc3C(F)(F)F)noc2-c2cccc(O)c2)cc1`, the 50% inhibitory concentration (IC50) in data set [12] is more than 100 µM.
On to `O=C(O)c1ccc(C(=O)Nc2c(-c3c(Cl)cccc3C(F)(F)F)noc2-c2ccccc2)cc1`, for which the IC50 in [11] was more than 100 µM.
As to `O=C(O)c1ccc(NCc2c(-c3c(Cl)cccc3C(F)(F)F)noc2-c2cccc3ccccc23)cc1`, the IC50 in data set [12] and in data set [11] was more than 100 µM in each case.
Consider `O=C(O)c1c(-c2c(Cl)cccc2C(F)(F)F)noc1-c1ccccc1`, for which the IC50 in data set [11] is more than 100 µM.
